According to ChEMBL document CHEMBL3259545, “Novel pyrrolobenzoxaboroles: design, synthesis, and biological evaluation against Trypanosoma brucei” (Eur J Med Chem, 2014):
Converted amounts (≈) assume the structure as drawn. The source made the active and inactive calls. No cut-off for these calls is given here.

Key:
[1] = tested on: Trypanosoma brucei brucei; assay: Antitrypanosomal activity against Trypanosoma brucei brucei 427 after 72 hrs by alamar blue assay; format: functional, organism-based; settings: Trypanosoma brucei, 427, 72 h
How it was run: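 Bloodstream T. b. brucei 427 kept in log phase in HMI-9 with 10% FBS, 10% Serum Plus and penicillin/streptomycin, subcultured every 2–3 days. Final density 1.0 × 10⁵/mL with 0.4% DMSO, exposed to serially diluted compounds for 72 h at 37 °C, 5% CO₂. Resazurin added for another 2–4 h, fluorescence read at ex 544/em 590 nm. IC50 from sigmoidal fits of triplicate points.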

L929 = assay: Cytotoxicity against mouse L929 cells assessed as cell viability after 72 hrs by alamar blue assay; format: cell-based; settings: L929, 72 h
How it was run: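 L929 mouse fibroblasts grown in DMEM with 10% FBS and 1% penicillin/streptomycin, kept sub-confluent. Seeded from a 1 × 10⁴/mL suspension, attached overnight, then medium renewed and DMSO-diluted compounds added. Incubated 72 h at 37 °C, 5% CO₂. Resazurin added for another 3–4 h, fluorescence read at ex 544/em 590 nm.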

[2] = tested on: Trypanosoma brucei brucei; assay: Trypanocidal activity against bloodstream stage of Trypanosoma brucei brucei infected in acute BALB/c mouse assessed as extension of animal survival at 50 mg/kg, ip bid administered for 5 days initiated 24 hrs post infection; format: functional, organism-based; set-up: dose 50 mg/kg
How it was run: (§1)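 Female BALB/c mice infected i.p. with 600 T. b. brucei 221 parasites. Starting 24 h after infection, compounds were given i.p. at 50 mg/kg twice daily for 5 days, in 5% ethanol/45% water/50% PEG400. Untreated mice served as controls. Parasitemia was checked by trypan-blue-stained tail-vein blood smears every other day for ten days, then weekly, with survival followed to day 30.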

[3] = tested on: Trypanosoma brucei brucei; assay: Trypanocidal activity against bloodstream stage of Trypanosoma brucei brucei infected in acute BALB/c mouse assessed as clearance of blood parasite on day 30 at 50 mg/kg, ip bid administered for 5 days initiated 24 hrs post infection; format: functional; settings: route intraperitoneal; how it was run: as §1
[4] = tested on: Trypanosoma brucei brucei; assay: Trypanocidal activity against bloodstream stage of Trypanosoma brucei brucei infected in acute BALB/c mouse assessed as animal survival rate at 50 mg/kg, ip bid administered for 5 days initiated 24 hrs post infection; format: functional; settings: route intraperitoneal
How it was run: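 Female BALB/c mice infected i.p. with 600 T. b. brucei 221 bloodstream parasites; from 24 h post-infection, dosed 50 mg/kg i.p. twice daily for 5 days in 5% ethanol/45% sterile deionized water/50% PEG400. Parasitaemia was checked on trypan-blue-stained tail-vein blood smears every other day for 10 days, then weekly; survival was followed to day 30.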

SMILES	IC50 [1] [µg/mL]	IC50 (L929) [µg/mL]	Activity [2]	Activity [3] [%]	survival at 50 mg/kg [4] [%]
O=C(c1ccc(Cl)cc1Cl)c1cccn1-c1ccc2c(c1)B(O)OC2	1.43 (≈ 3.84 µM)	> 10	–	–	–
OB1OCc2ccc(-n3cc(Sc4ccc(F)cc4)c4ccccc43)cc21	> 5	> 10	–	–	–
CCCC(=O)c1ccn(-c2ccc3c(c2)B(O)OC3)c1	0.11 (≈ 0.409 µM)	> 10	–	–	–
O=C(c1ccn(-c2ccc3c(c2)B(O)OC3)c1)c1cccc2ccccc12	0.4 (≈ 1.13 µM)	5.59 (≈ 15.8 µM)	–	–	–
COc1ccc(C(=O)c2ccn(-c3ccc4c(c3)B(O)OC4)c2)cc1	0.11 (≈ 0.33 µM)	> 10	–	–	–
O=C(c1ccn(-c2ccc3c(c2)B(O)OC3)c1)c1ccccc1Cl	0.28 (≈ 0.829 µM)	> 10	–	–	–
Cc1cccc(C(=O)c2ccn(-c3ccc4c(c3)B(O)OC4)c2)c1	0.09 (≈ 0.284 µM)	> 10	–	–	–
O=C(c1ccccc1)c1cccn1-c1ccc2c(c1)B(O)OC2	0.34 (≈ 1.12 µM)	> 10	–	–	–
OB1OCc2ccc(-n3cccc3Sc3ccccc3Cl)cc21	2.89 (≈ 8.46 µM)	> 10	–	–	–
O=C(c1ccc(F)cc1)c1cccn1-c1ccc2c(c1)B(O)OC2	0.4 (≈ 1.25 µM)	> 10	–	–	–
NCc1ccc(C(=O)c2ccn(-c3ccc4c(c3)B(O)OC4)c2)cc1	0.18 (≈ 0.542 µM)	> 10	–	–	–
O=C(c1ccn(-c2ccc3c(c2)B(O)OC3)c1)C1CCCCC1	0.13 (≈ 0.42 µM)	> 10	–	–	–
O=C(c1ccc(Cl)cc1)c1ccn(-c2ccc3c(c2)B(O)OC3)c1	0.21 (≈ 0.622 µM)	> 10	–	–	–
O=C(c1ccn(-c2ccc3c(c2)B(O)OC3)c1)c1ccc(Cl)cc1Cl	1.12 (≈ 3.01 µM)	> 10	–	–	–
CCCNC(=O)c1cccn1-c1ccc2c(c1)B(O)OC2	3.21 (≈ 11.3 µM)	> 10	–	–	–
COc1ccccc1C(=O)c1ccn(-c2ccc3c(c2)B(O)OC3)c1	0.17 (≈ 0.51 µM)	> 10	–	–	–
O=C(c1ccc(F)cc1)c1ccn(-c2ccc3c(c2)B(O)OC3)c1	0.16 (≈ 0.498 µM)	> 10	–	–	–
O=C(c1ccc(CO)cc1)c1ccn(-c2ccc3c(c2)B(O)OC3)c1	0.04 (≈ 0.12 µM)	9.31 (≈ 27.9 µM)	–	–	–
O=C(NCCc1ccccc1)c1cccn1-c1ccc2c(c1)B(O)OC2	0.68 (≈ 1.96 µM)	> 10	–	–	–
O=C(c1cccc(Cl)c1)c1ccn(-c2ccc3c(c2)B(O)OC3)c1	0.35 (≈ 1.04 µM)	> 10	–	–	–
Cc1ccsc1C(=O)c1ccn(-c2ccc3c(c2)B(O)OC3)c1	0.11 (≈ 0.34 µM)	> 10	–	–	–

SMILES	IC50 [1] [µg/mL]	IC50 (L929) [µg/mL]	Activity [2]	Activity [3] [%]	survival at 50 mg/kg [4] [%]
CNC(=O)c1cccn1-c1ccc2c(c1)B(O)OC2	0.86 (≈ 3.36 µM)	> 10	–	–	–
OB1OCc2ccc(-n3ccc4ccccc43)cc21	> 5	> 10	–	–	–
COc1cc(C(=O)c2ccn(-c3ccc4c(c3)B(O)OC4)c2)cc(OC)c1OC	0.16 (≈ 0.407 µM)	1.15 (≈ 2.92 µM)	–	–	–
O=C(Cc1ccccc1)c1ccn(-c2ccc3c(c2)B(O)OC3)c1	0.29 (≈ 0.914 µM)	> 10	–	–	–
Cc1ccc(C(=O)c2ccn(-c3ccc4c(c3)B(O)OC4)c2)cc1	0.08 (≈ 0.252 µM)	> 10	–	–	–
CCNC(=O)c1cccn1-c1ccc2c(c1)B(O)OC2	1.85 (≈ 6.85 µM)	> 10	–	–	–
COc1ccc([S+]([O-])c2cn(-c3ccc4c(c3)B(O)OC4)c3ccccc23)cc1 (configuration not stated)	1.56 (≈ 3.87 µM)	> 10	–	–	–
CCc1ccc(C(=O)c2ccn(-c3ccc4c(c3)B(O)OC4)c2)cc1	0.07 (≈ 0.211 µM)	> 10	Active	–	–
O=C(c1ccc(O)cc1)c1ccn(-c2ccc3c(c2)B(O)OC3)c1	0.06 (≈ 0.188 µM)	> 10	Active	–	–
OB1OCc2ccc(-n3ccc(Cc4ccccc4)c3)cc21	2.17 (≈ 7.5 µM)	> 10	–	–	–
COc1ccc(CNC(=O)c2cccn2-c2ccc3c(c2)B(O)OC3)cc1	0.7 (≈ 1.93 µM)	> 10	–	–	–
OB1OCc2ccc(-n3cccc3Sc3ccc(Cl)c(Cl)c3)cc21	> 5	> 10	–	–	–
OB1OCc2ccc(-n3cc(Sc4ccc(Cl)c(Cl)c4)c4ccccc43)cc21	> 5	> 10	–	–	–
O=C(O)c1cccn1-c1ccc2c(c1)B(O)OC2	0.13 (≈ 0.535 µM)	> 10	–	–	–
CC(=O)c1cccn1-c1ccc2c(c1)B(O)OC2	0.69 (≈ 2.86 µM)	> 10	–	–	–
Cc1ccccc1C(=O)c1ccn(-c2ccc3c(c2)B(O)OC3)c1	0.56 (≈ 1.77 µM)	> 10	–	–	–
CCCCCC(=O)c1ccn(-c2ccc3c(c2)B(O)OC3)c1	0.09 (≈ 0.303 µM)	> 10	–	–	–
OB1OCc2ccc(-n3cc(Sc4ccc5ccccc5c4)c4ccccc43)cc21	> 5	> 10	–	–	–
O=C(c1ccccc1Cl)c1cccn1-c1ccc2c(c1)B(O)OC2	0.7 (≈ 2.07 µM)	> 10	–	–	–
OB1OCc2ccc(-n3cc(Sc4cccc(Cl)c4)c4ccccc43)cc21	> 5	> 10	–	–	–
COc1ccc(S(=O)(=O)c2cn(-c3ccc4c(c3)B(O)OC4)c3ccccc23)cc1	> 5	> 10	–	–	–

SMILES	IC50 [1] [µg/mL]	IC50 (L929) [µg/mL]	Activity [2]	Activity [3] [%]	survival at 50 mg/kg [4] [%]
CC(=O)c1ccn(-c2ccc3c(c2)B(O)OC3)c1	0.56 (≈ 2.32 µM)	> 10	–	–	–
OB1OCc2ccc(-n3cccc3)cc21	1.98 (≈ 9.95 µM)	> 10	–	–	–
O=C(c1ccccc1)c1ccn(-c2ccc3c(c2)C(O)OC3)c1 (configuration not stated)	> 5	8.18 (≈ 26.8 µM)	–	–	–
Nc1ccc(C(=O)c2ccn(-c3ccc4c(c3)B(O)OC4)c2)cc1	0.03 (≈ 0.0943 µM)	3.9 (≈ 12.3 µM)	–	100	100
O=C(CCCN1C(=O)c2ccccc2C1=O)c1ccn(-c2ccc3c(c2)B(O)OC3)c1	0.72 (≈ 1.74 µM)	> 10	–	–	–
O=[N+]([O-])c1ccc(Sc2cn(-c3ccc4c(c3)B(O)OC4)c3ccccc23)cc1	> 5	> 10	–	–	–
OB1OCc2ccc(-n3cc(Sc4ccc(O)cc4)c4ccccc43)cc21	> 5	> 10	–	–	–
OB1OCc2ccc(-n3cc(Sc4ccc(Cl)cc4)c4ccccc43)cc21	> 5	> 10	–	–	–
O=C(c1ccn(-c2ccc3c(c2)B(O)OC3)c1)c1cccs1	0.08 (≈ 0.259 µM)	> 10	–	–	–
COc1ccc(Sc2cn(-c3ccc4c(c3)B(O)OC4)c3ccccc23)cc1	> 5	> 10	–	–	–
O=C(c1ccccc1)c1ccn(-c2ccccc2)c1	> 5	> 10	–	–	–
OB1OCc2ccc(-n3cc(Sc4ccccc4O)c4ccccc43)cc21	> 5	> 10	–	–	–
CC(=O)OCc1ccc(C(=O)c2ccn(-c3ccc4c(c3)B(O)OC4)c2)cc1	0.03 (≈ 0.08 µM)	10 (≈ 26.7 µM)	–	–	–
O=C(NC1CCCCC1)c1cccn1-c1ccc2c(c1)B(O)OC2	2.85 (≈ 8.79 µM)	> 10	–	–	–
OB1OCc2ccc(-n3cccc3Sc3ccc(Cl)cc3)cc21	1.16 (≈ 3.4 µM)	> 10	–	–	–
O=C(CCc1ccccc1)c1ccn(-c2ccc3c(c2)B(O)OC3)c1	0.19 (≈ 0.574 µM)	> 10	–	–	–
O=C(NCc1ccccc1)c1cccn1-c1ccc2c(c1)B(O)OC2	0.8 (≈ 2.41 µM)	> 10	–	–	–
Cc1ccc(C(=O)c2ccn(-c3ccc4c(c3)B(O)OC4)c2)s1	0.07 (≈ 0.217 µM)	> 10	–	100	100
NCCCC(=O)c1ccn(-c2ccc3c(c2)B(O)OC3)c1	4.02 (≈ 14.1 µM)	> 10	–	–	–
O=C(c1ccccc1)c1ccn(-c2ccc3c(c2)B(O)OC3)c1	0.09 (≈ 0.297 µM)	> 10	–	100	100
